Experimental findings from ChEMBL document CHEMBL3227923, “Conformational analysis of podophyllotoxin and its congeners. Structure--activity relationship in microtubule assembly” (J Med Chem, 1979) are described below.

For this experiment, the species on record is Gallus gallus. Kind of experiment: Inhibition of chicken brain microtubule polymerization after 30 mins. Put shortly:
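Chicken brain microtubule assembly in vitro at 37 °C and neutral pH over a 30-min incubation. ID50 is the drug concentration giving 50% inhibition of assembly, averaged from triplicate experiments (standard deviation <15%).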

Where only a bound is given, the exact number is not on record here.

Turning to `COc1cc([C@@H]2c3cc4c(cc3[C@H](O)[C@H]3COC[C@H]23)OCO4)cc(OC)c1OC`, the ID50 stood at 1 µM.

As for `COc1cc([C@@H]2c3cc4c(cc3[C@H](O)[C@H]3CSC[C@H]23)OCO4)cc(OC)c1OC`, the ID50 amounted to 10 µM.

In turn, `COc1cc([C@@H]2c3cc4c(cc3C[C@H]3CCC[C@@H]32)OCO4)cc(OC)c1OC` gave an ID50 of 5 µM.

As for `COc1cc([C@@H]2c3cc4c(cc3[C@H](O)[C@H]3CS(=O)(=O)C[C@H]23)OCO4)cc(OC)c1OC`, the ID50 was greater than 100 µM.

As to `COc1cc([C@@H]2c3cc4c(cc3C[C@H]3COC(=O)[C@@H]32)OCO4)cc(OC)c1OC`, the ID50 worked out at 0.5 µM.

In turn, `COc1cc([C@@H]2c3cc4c(cc3C[C@H]3COC[C@@H]32)OCO4)cc(OC)c1OC` showed an ID50 of 0.8 µM.

In turn, `COc1cc([C@@H]2c3cc4c(cc3[C@H](O)[C@H]3COC(=O)[C@H]23)OCO4)cc(OC)c1OC` came in with an ID50 of 0.6 µM.

In turn, `COc1cc([C@@H]2c3cc4c(cc3[C@@H](O)[C@H]3COC(=O)[C@H]23)OCO4)cc(OC)c1OC` returned an ID50 of 5 µM.

Take `COc1cc([C@@H]2c3cc4c(cc3C[C@H]3CS(=O)(=O)C[C@@H]32)OCO4)cc(OC)c1OC`: the ID50 was greater than 100 µM.

In turn, `COc1cc([C@@H]2c3cc4c(cc3C[C@H]3CSC[C@@H]32)OCO4)cc(OC)c1OC` showed an ID50 of 10 µM.

In the case of `COc1cc([C@@H]2c3cc4c(cc3[C@H](O)[C@H]3COC(=O)[C@@H]23)OCO4)cc(OC)c1OC`, the ID50 turned out to be 30 µM.
